pIC50: −log10 of the molar value. Values belong to the compound of their own block, whether it stands above or below them.
How the values were obtained:
[1] = target: T1, Sterol O-acyltransferase 1 (Rattus norvegicus) (UniProt O70536); assay: (§1) Serum lipoprotein cholesterol diet containing ACAT inhibitor, after two weeks; type: functional
T1 sequence (whole entry): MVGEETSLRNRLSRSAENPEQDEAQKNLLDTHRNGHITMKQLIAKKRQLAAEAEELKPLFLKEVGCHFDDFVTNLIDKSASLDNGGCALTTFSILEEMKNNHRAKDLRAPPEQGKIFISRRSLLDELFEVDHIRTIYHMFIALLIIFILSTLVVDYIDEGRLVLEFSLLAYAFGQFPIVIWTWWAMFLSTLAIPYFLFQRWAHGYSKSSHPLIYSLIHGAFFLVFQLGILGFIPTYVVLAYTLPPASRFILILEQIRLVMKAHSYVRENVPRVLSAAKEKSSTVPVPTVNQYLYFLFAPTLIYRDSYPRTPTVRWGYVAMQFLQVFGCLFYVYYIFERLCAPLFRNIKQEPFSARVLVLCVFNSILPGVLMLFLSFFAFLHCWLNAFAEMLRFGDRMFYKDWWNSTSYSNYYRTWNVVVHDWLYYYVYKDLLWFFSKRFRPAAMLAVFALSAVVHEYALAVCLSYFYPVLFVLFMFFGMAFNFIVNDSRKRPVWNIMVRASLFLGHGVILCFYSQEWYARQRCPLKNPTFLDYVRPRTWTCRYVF
Summary of the method: (§2)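 Rats fed 1% cholesterol diet for one week, then for a second week the same diet with inhibitor in feed at 20 mg/kg/day, or the synthetic diet without cholesterol. 5 rats per group. Serum HDL, VLDL/LDL (PEG-8000 precipitation, glycine pH 9) and total cholesterol measured at day 7 and […].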

Rattus norvegicus [2] = species: Rattus norvegicus; assay: (§3) The compound was tested for % control of serum cholesterol in cholesterol; type: functional
Summary of the method: (§4)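 Male Sprague-Dawley rats (100–110 g), groups of 10, fed synthetic diet with 1% cholesterol; compound mixed into diet to give the stated daily dose (mg/kg) for 7 days. Serum from jugular bleed under anesthesia; VLDL+LDL separated from HDL by PEG-8000 precipitation in glycine buffer pH 9; values expressed as % of cholesterol-fed control; one-way design, LSD comparison.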

[3] = target: T1, Sterol O-acyltransferase 1 (Rattus norvegicus); assay: (§5) Serum lipoprotein cholesterol in Cholesterol-fed rats Treated with ACAT inhibitor, after two weeks; type: functional; summary of the method: as §2
Rattus norvegicus [4] = species: Rattus norvegicus; assay: as §3; type: functional; summary of the method: as §4; remark: listed apart in the source
[5] = target: T1, Sterol O-acyltransferase 1 (Rattus norvegicus); assay: (§6) Serum lipoprotein cholesterol diet containing ACAT inhibitor, after one week; type: functional; summary of the method: as §2
[6] = target: T1, Sterol O-acyltransferase 1 (Rattus norvegicus); assay: as §6; type: functional; summary of the method: as §2; remark: listed apart in the source
[7] = target: T1, Sterol O-acyltransferase 1 (Rattus norvegicus); assay: as §5; type: functional; summary of the method: as §2; remark: listed apart in the source
[8] = target: T1, Sterol O-acyltransferase 1 (Rattus norvegicus); assay: as §6; type: functional; summary of the method: as §2; remark: listed apart in the source
Rattus norvegicus [9] = species: Rattus norvegicus; assay: (§7) Percent control of serum cholesterol in cholesterol; type: functional; set-up: concentration or dose not given beside the values; summary of the method: as §4
Rattus norvegicus [10] = species: Rattus norvegicus; assay: Serum lipoprotein cholesterol fed rats dieted for both weeks, after one week; type: functional, organism-based; summary of the method: as §2
Rattus norvegicus [11] = species: Rattus norvegicus; assay: as §3; type: functional; summary of the method: as §4; remark: listed apart in the source
[12] = target: T1, Sterol O-acyltransferase 1 (Rattus norvegicus); assay: (§8) Serum lipoprotein cholesterol in Cholesterol-fed rats Treated with ACAT inhibitor, after one week; type: functional; summary of the method: as §2
[13] = target: T2, Sterol O-acyltransferase 1 (Rattus norvegicus, UniProt O70536); assay: In vitro inhibition of Fu5AH acyl coenzyme A:cholesterol acyltransferase.
T2 sequence (O70536 whole entry): T1 sequence (whole entry)

Rattus norvegicus [14] = assay: The compound was tested for % absorption of cholesterol in Cholesterol-Fed rats dosed at 20 mg/kg of body weight per day.; type: functional, organism-based; set-up: dose 20 mg/kg
Summary of the method: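 Zilversmit dual-isotope plasma ratio method in rats fed cholesterol diet ± compound in feed at 20 mg/kg/day. After one week, [3H]cholesterol given iv and [14C]cholesterol by oral gavage. Blood sampled on days 4, 7 and 9 after label; % oral cholesterol absorbed averaged over the 3 days per rat; one-way design.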

Rattus norvegicus [15] = species: Rattus norvegicus; assay: as §7; type: functional; set-up: concentration or dose not given beside the values; summary of the method: as §4; remark: listed apart in the source
[16] = target: T1, Sterol O-acyltransferase 1 (Rattus norvegicus); assay: Inhibition of Fu5AH Acyl coenzyme A:cholesterol acyltransferase at the concentration of 10 ug/mL
Rattus norvegicus [17] = species: Rattus norvegicus; assay: (§9) Serum lipoprotein cholesterol fed rats dieted or both weeks, after one week; type: functional, organism-based; summary of the method: as §2
Rattus norvegicus [18] = species: Rattus norvegicus; assay: (§10) Serum lipoprotein cholesterol fed rats dieted or both weeks, after two weeks; type: functional, organism-based; summary of the method: as §2
Rattus norvegicus [19] = species: Rattus norvegicus; assay: as §10; type: functional, organism-based; summary of the method: as §2; remark: listed apart in the source
Rattus norvegicus [20] = species: Rattus norvegicus; assay: as §9; type: functional, organism-based; summary of the method: as §2; remark: listed apart in the source
[21] = target: T1, Sterol O-acyltransferase 1 (Rattus norvegicus); assay: as §8; type: functional; summary of the method: as §2; remark: listed apart in the source
Rattus norvegicus [22] = species: Rattus norvegicus; assay: as §3; type: functional; summary of the method: as §4; remark: listed apart in the source
[23] = target: T1, Sterol O-acyltransferase 1 (Rattus norvegicus); assay: as §5; type: functional; summary of the method: as §2; remark: listed apart in the source
Rattus norvegicus [24] = species: Rattus norvegicus; assay: as §7; type: functional; set-up: concentration or dose not given beside the values; summary of the method: as §4; remark: listed apart in the source
Rattus norvegicus [25] = species: Rattus norvegicus; assay: Serum lipoprotein cholesterol fed rats dieted for both weeks, after two weeks; type: functional, organism-based; summary of the method: as §2
Rattus norvegicus [26] = species: Rattus norvegicus; assay: as §3; type: functional; summary of the method: as §4; remark: listed apart in the source
Rattus norvegicus [27] = species: Rattus norvegicus; assay: as §3; type: functional; summary of the method: as §4; remark: listed apart in the source
[28] = target: T1, Sterol O-acyltransferase 1 (Rattus norvegicus); assay: The compound was tested for Serum Lipoprotein cholesterol- (VLDL+LDL) (mg/dL) concentrations in Cholesterol-fed rats Treated with ACAT inhibitor; type: functional; summary of the method: as §2
[29] = target: T1, Sterol O-acyltransferase 1 (Rattus norvegicus); assay: The compound was tested for Serum Lipoprotein cholesterol- (total) (mg/dL) concentrations in Cholesterol-fed rats Treated with ACAT inhibitor; type: functional; summary of the method: as §2
[30] = target: T1, Sterol O-acyltransferase 1 (Rattus norvegicus); assay: as §1; type: functional; summary of the method: as §2; remark: listed apart in the source
[31] = target: T1, Sterol O-acyltransferase 1 (Rattus norvegicus); assay: as §8; type: functional; summary of the method: as §2; remark: listed apart in the source
[32] = target: T1, Sterol O-acyltransferase 1 (Rattus norvegicus); assay: The compound was tested for Serum Lipoprotein cholesterol- (HDL) (mg/dL) concentrations in Cholesterol-fed rats Treated with ACAT inhibitor; type: functional; summary of the method: as §2
Rattus norvegicus [33] = species: Rattus norvegicus; assay: as §3; type: functional; summary of the method: as §4; remark: listed apart in the source
Rattus norvegicus [34] = species: Rattus norvegicus; assay: as §3; type: functional; summary of the method: as §4; remark: listed apart in the source

Serum lipoprotein cholesterol [1]: 32.6
Serum lipoprotein cholesterol [3]: 56.1
Serum lipoprotein cholesterol [5]: 184
Serum lipoprotein cholesterol [6]: 65.8
Serum lipoprotein cholesterol [7]: 50.3
Serum lipoprotein cholesterol [8]: 119
Serum lipoprotein cholesterol [12]: 182
pIC50 [13]: 5.52
inhibition [16]: 85%
Serum lipoprotein cholesterol [21]: 52.9
Serum lipoprotein cholesterol [23]: 106
Serum lipoprotein cholesterol [28]: 41.8
Serum lipoprotein cholesterol [29]: 118
Serum lipoprotein cholesterol [30]: 108
Serum lipoprotein cholesterol [31]: 130
Serum lipoprotein cholesterol [32]: 76.4
SMILES: O=C(Cn1c2c(c(=O)n3nc(-c4ccc(Cl)cc4)cc13)CN(C1CCCCC1)C2=O)c1ccccc1
Control (Rattus norvegicus [2]): 81%
Control (Rattus norvegicus [4]): 37%
Control (Rattus norvegicus [9]): 40%
Serum lipoprotein cholesterol (Rattus norvegicus [10]): 146
Control (Rattus norvegicus [11]): 141%
Absorption (Rattus norvegicus [14]): 27%
Control (Rattus norvegicus [15]): 85%
Serum lipoprotein cholesterol (Rattus norvegicus [17]): 77.8
Serum lipoprotein cholesterol (Rattus norvegicus [18]): 52.2
Serum lipoprotein cholesterol (Rattus norvegicus [19]): 91.9
Serum lipoprotein cholesterol (Rattus norvegicus [20]): 68.8
Control (Rattus norvegicus [22]): 130%
Control (Rattus norvegicus [24]): 134%
Serum lipoprotein cholesterol (Rattus norvegicus [25]): 144
Control (Rattus norvegicus [26]): 32%
Control (Rattus norvegicus [27]): 84%

pIC50 [13]: 4.99
inhibition [16]: 93%
SMILES: C=CCCCCn1c2c(c(=O)n3nc(-c4ccccc4)cc13)CN(C1CCCCC1)C2=O
Control (Rattus norvegicus [4]): 79%
Control (Rattus norvegicus [33]): 114%
Control (Rattus norvegicus [34]): 95%

pIC50 [13]: 5.18
inhibition [16]: 79%
SMILES: CC1CCCC(N2Cc3c(n(CC(=O)c4ccccc4)c4cc(-c5ccccc5)nn4c3=O)C2=O)C1C (stereo not drawn)
Control (Rattus norvegicus [2]): 86%
Control (Rattus norvegicus [4]): 70%
Control (Rattus norvegicus [9]): 59%
Control (Rattus norvegicus [11]): 109%
Control (Rattus norvegicus [15]): 89%
Control (Rattus norvegicus [22]): 105%
Control (Rattus norvegicus [24]): 122%
Control (Rattus norvegicus [26]): 62%
Control (Rattus norvegicus [27]): 83%

— ChEMBL document CHEMBL1125881, “Synthesis and hypocholesterolemic activity of 6,7-dihydro-4H-pyrazolo[1,5-a]pyrrolo[3,4-d]pyrimidine-5,8-diones, novel inhibitors of acylCoA:cholesterol O-acyltransferase” (J Med Chem, 1991)
